Measurements published in ChEMBL document CHEMBL4699410, “Discovery, SAR study and ADME properties of methyl 4-amino-3-cyano-1-(2-benzyloxyphenyl)-1H-pyrazole-5-carboxylate as an HIV-1 replication inhibitor” (RSC Med Chem, 2020).
Values after ≈ are worked out from the molar mass of the structure shown. Active and inactive are the calls of the source. The calls are words filed in the database; no cut-off is given here.

Assays:
[1] = system: Human immunodeficiency virus 1; assay: (§1) Antiviral activity against HIV1 LAI infected in human HeLa-P4 cells harboring a stably integrated LTR-linked LacZ reporter gene assessed as inhibition of viral replication at 50 uM preincubated with cells for 2 hrs followed by viral infection and measured after 48 hrs of compound challenge by CPRG based beta-galactosidase assay relative to control; assay type: functional; settings: Human immunodeficiency virus 1, LAI, HeLaP4
In short: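 Single-concentration screen: HeLa P4 cells (stably integrated LTR–LacZ reporter) infected with HIV-1 Laï and incubated 48 h with compound at 50 µM; zidovudine as positive control.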

[2] = Cytotoxicity against human HeLa-P4 cells at 50 uM […] by MTS assay relative to control; assay type: cell-based; settings: hela p4, 50 µM
[3] = system: Human immunodeficiency virus 1; assay: as §1, with “replication” for “replication at 50 uM”, “assay” for “assay relative to control”; assay type: functional, organism-based
[4] = Thermodynamic solubility of compound in PBS at pH 7.4 incubated for 24 hrs under shaking condition by HPLC analysis; assay type: physicochemical; settings: read-out: Therm_solubility
[5] = Cmax in iv dosed mouse plasma measured after 10 mins; assay type: ADME, organism-based; parameters: route intravenous, time 10 min
[6] = Octanol/water partition coefficient, logD of the compound at pH 7.4 by shake flask method; assay type: physicochemical
[7] = Cmax in po dosed mouse plasma measured after 10 mins; assay type: ADME, organism-based; parameters: route oral, time 10 min
[8] = system: Human immunodeficiency virus 1; assay: Antiviral activity against HIV1 LAI infected in human MT2 cells assessed as suppression of viral replication up to 50 uM pre-incubated with cells for 2 hr before viral infection and measured after 3 days of cultivation by RT-PCR analysis; assay type: functional, organism-based; settings: dose microM <=50, time 3.0 day
[9] = biological target: Human immunodeficiency virus type 1 reverse transcriptase (Human immunodeficiency virus 1, UniProt Q72547); assay: Inhibition of wild-type recombinant HIV-1 subtype B reverse transcriptase p66/p51 heterodimer expressed in Escherichia coli using calf thymus DNA and [3H]-deoxythymidine 5'-triphophaste as substrate measured after 15 mins by liquid scintillation counting method
In short: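 Inhibition measured with subtype B wild-type HIV-1 RT in an in vitro susceptibility assay; nevirapine and AZT as positive controls.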

[10] = Metabolic stability in CD1 mouse liver microsomes assessed as half life of compound at 1 uM and measured up to 60 mins in presence of NADPH by LC-MS analysis; assay type: ADME, Microsome
[11] = Stability in CD-1 mouse plasma assessed as parent compound remaining at 1 uM measured up to 60 mins by LC-MS/MS analysis; assay type: ADME, cell-free; settings: read-out: Stabilty
[12] = system: Human immunodeficiency virus 1; assay: Inhibition of recombinant HIV1 integrase mediated strand transfer activity at 0.1 to 333 uM in presence of U5A/U5B2 and [gamma-32P]ATP; settings: dose microM 0.1-333
In short: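 HIV-1 integrase strand-transfer reaction run with increasing inhibitor concentrations from 100 nM to 333 µM, with raltegravir as positive control, and the strand-transfer efficiency was measured.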

[13] = Plasma protein binding in mouse at 1 uM incubated for 4 hrs by rapid equilibrium dialysis method; assay type: ADME, cell-free; settings: read-out: PPB (converted)
[14] = Human immunodeficiency virus 1, LAI, HeLaP4, read-out: EC50

Row | SMILES | inhibition at 50 µM [1] [%] | Activity [2] [%] | also measured
1 | COC(=O)c1c(N)c(C#N)nn1-c1ccc(Br)cc1 | 67 | > 15 | –
2 | COC(=O)c1c(N)c(C#N)nn1-c1ccccc1OC | < 30 | 9.2 | –
3 | COC(=O)c1c(N)c(C#N)nn1-c1ccccc1F | < 30 | 3.6 | –
4 | COC(=O)c1c2nc(-c3cccc(Br)c3)cc(N)c2nn1-c1cccc(OC)c1 | 54 | 2 | –
5 | COC(=O)c1c(N)c(C#N)nn1-c1cccc(C(F)(F)F)c1 | < 30 | > 15 | –
6 | COC(=O)c1c(N)c(C#N)nn1-c1ccc(C(=O)OC(C)(C)C)cc1 | 47 | 14 | –
7 | COC(=O)c1c(N)c(C#N)nn1-c1cccc([N+](=O)[O-])c1 | 47 | 0 | –
8 | COC(=O)c1c(N)c(C#N)nn1-c1ccc(Cl)cc1 | 56 | > 15 | –
9 | COC(=O)c1c(N)c(C#N)nn1-c1cccc(Cl)c1 | < 30 | 11 | –
10 | COC(=O)c1c(N)c(C#N)nn1-c1ccccc1[N+](=O)[O-] | 42 | 0 | –
11 | COC(=O)c1c(N)c(C#N)nn1-c1ccccc1I | < 30 | > 15 | –
12 | COC(=O)c1c(N)c(C#N)nn1-c1ccccc1Br | 32 | 4.8 | –
13 | COC(=O)c1c(N)c(C#N)nn1-c1ccccc1OCc1ccccc1 | 63 | 9 | EC50 [3, 14]: 19.4 µM; EC50 ([3]; hela p4): Dose-dependent effect; solubility thermodynamic at 24 h [4]: 9.6 µM (≈ 3.34 µg/mL); Cmax [5]: 238 ng/mL; logD [6]: 3.69; Cmax [7]: 18 ng/mL; Activity [8]: Active; IC50 [9]: > 1 mM; half-life at 1 µM [10]: 3 min; remaining at 1 h, 1 µM [11]: 100%; inhibition [12]: inactive; fraction unbound at 4 h, 1 µM [13]: 0.05
14 | COC(=O)c1c(N)c(C#N)nn1-c1cccc(Br)c1 | 42 | 9 | –
15 | COC(=O)c1c(N)c(C#N)nn1-c1ccccc1Cl | 30 | 2.4 | –
16 | COC(=O)c1c(N)c(C#N)nn1-c1ccccc1C(=O)OC(C)(C)C | < 30 | 2.8 | –
17 | COC(=O)c1c(N)c(C#N)nn1-c1ccccc1 | < 30 | 7 | –
18 | C#Cc1cccc(-n2nc(C#N)c(N)c2C(=O)OC)c1 | < 30 | 14 | –
19 | COC(=O)c1c(N)c(C#N)nn1-c1cccc(F)c1 | 48 | 0 | –
20 | COC(=O)c1c(N)c(C#N)nn1-c1ccc(OC)cc1 | < 30 | 14.6 | –
21 | COC(=O)c1c(N)c(C#N)nn1-c1ccc(C(F)(F)F)cc1 | < 30 | 14 | –
22 | COC(=O)c1c(N)c(C#N)nn1-c1cccc(OCc2ccccc2)c1 | 65 | 11 | EC50 [3, 14]: 15.2 µM; EC50 ([3]; hela p4): Dose-dependent effect; solubility thermodynamic at 24 h [4]: 1.03 µM (≈ 0.359 µg/mL); Cmax [5]: 241 ng/mL; logD [6]: 3.84; Activity [8]: Active; half-life at 1 µM [10]: 4.6 min; remaining at 1 h, 1 µM [11]: 100%
23 | C#Cc1ccccc1-n1nc(C#N)c(N)c1C(=O)OC | < 30 | 7 | –
24 | COC(=O)c1c(N)c(C#N)nn1-c1cccc(C(=O)OC(C)(C)C)c1 | 36 | 0 | –
25 | COC(=O)c1c(N)c(C#N)nn1-c1ccc(OCc2ccccc2)cc1 | < 30 | 3.8 | –
26 | COC(=O)c1c(N)c(C#N)nn1-c1cccc(OC)c1 | < 30 | 6 | –
27 | C[C@H](Cn1cnc2c(N)ncnc21)OCP(=O)(O)O [TENOFOVIR ANHYDROUS] | – | – | EC50 [3, 14]: 13.3 µM
28 | COC(=O)c1c(N)c(C#N)nn1-c1ccc([N+](=O)[O-])cc1 | 43 | 0 | –
29 | COC(=O)c1c(N)c(C#N)nn1-c1ccc(F)cc1 | < 30 | 6 | –
